Test results: ChEMBL document CHEMBL3407422, “2-(2-oxo-morpholin-3-yl)-acetamide derivatives as broad-spectrum antifungal agents” (J Med Chem, 2015)
≈ marks a conversion by molar mass, not a printed value. Calls of active or inactive are those of the source. The rule behind the calls is not given here.

What was measured:
Candida albicans [1] = assay: Antifungal activity against Candida albicans SC5314 after 24 hrs; assay type: functional
Summary of the method: (§1)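 Overnight YPD cultures diluted in PBS (1/200 for C. albicans, 1/400 for C. glabrata). Cells treated with compound, or 2.5% DMSO as solvent control, for 24 h at 37 °C. CFUs then counted; MFC is the concentration giving 99% killing of the inoculum.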

[2] = Half life in human plasma; assay type: ADME, cell-free
Nakaseomyces glabratus = assay: Antifungal activity against Candida glabrata BG2 after 24 hrs; assay type: functional; summary of the method: as §1
Aspergillus fumigatus = assay: Antifungal activity against Aspergillus fumigatus CBS 117202 after 24 hrs by two-fold dilution method; assay type: functional; details: CBS 117202, 24 h
Summary of the method: (§2)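 Spores at 2×10^4 spores/mL in potato dextrose broth, incubated with a 2-fold compound dilution series for 24 h at 25 °C. Growth read by microspectrophotometry of the liquid cultures. MIC taken as the lowest concentration inhibiting fungal growth.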

Aspergillus flavus = assay: Antifungal activity against Aspergillus flavus CBS111.45 after 24 hrs by two-fold dilution method; assay type: functional; details: CBS111.45, 24 h; summary of the method: as §2
[3] = test system: Trichophyton mentagrophytes; assay: Fungicidal activity against Trichophyton mentagrophytes B70554; assay type: functional, organism-based
Summary of the method: (§3)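 Inoculum of 10^3 CFU in RPMI-MOPS added to prediluted compound, highest concentration 64 µM. Growth read by resazurin fluorescence (ex 550, em 590 nm). IC50 is 50% growth inhibition versus untreated controls. Three independent replicates.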

Trichophyton rubrum = assay: Fungicidal activity against Trichophyton rubrum B68183; assay type: functional, organism-based; summary of the method: as §3
Microsporum canis = assay: Fungicidal activity against Microsporum canis B68128; assay type: functional; summary of the method: as §3
Sporothrix schenckii = assay: Fungicidal activity against Sporothrix schenckii B62482; assay type: functional, organism-based; summary of the method: as §3
[4] = Cytotoxicity against human MRC5 SV2 cells after 72 hrs by fluorescence assay; assay type: cell-based
Summary of the method: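 MRC-5 SV2 cells (10^4/well) grown in MEM with L-glutamine, NaHCO3 and 5% FCS. Incubated with compound 72 h at 37 °C, 5% CO2, then resazurin added for 24 h. Fluorescence read at ex 530, em 590 nm.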

Candida albicans [5] = assay: Fungicidal activity against CA2 high-persister Candida albicans clinical isolate; assay type: functional
[6] = Kinetic solubility of the compound at pH 7.4; assay type: physicochemical; details: buffer, read-out: Kinetic_solubility
[7] = Apparent permeability from apical to basolateral side in human Caco2 cells; assay type: ADME, cell-based; details: Caco-2
[8] = Apparent permeability from basolateral to apical side in human Caco2 cells; assay type: ADME, cell-based; details: Caco-2
[9] = Plasma protein binding in human; assay type: ADME, cell-free; details: read-out: PPB (converted)
[10] = Half life in simulated gastric fluid at pH 1.2; assay type: ADME
Summary of the method: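 Stability in simulated gastric fluid containing 800000 Units/L pepsin at pH 1.2; half-life reported.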

[11] = Half life in simulated intestinal fluid […]; assay type: ADME
[12] = Half life in human liver microsomes; assay type: ADME
[13] = Half life in mouse liver microsomes; assay type: ADME
hERG (KCNH2) = hERG (KCNH2) (Homo sapiens, UniProt Q12809); assay: Inhibition of human ERG channel at 10 uM
Chain of hERG (KCNH2) (Q12809 whole entry): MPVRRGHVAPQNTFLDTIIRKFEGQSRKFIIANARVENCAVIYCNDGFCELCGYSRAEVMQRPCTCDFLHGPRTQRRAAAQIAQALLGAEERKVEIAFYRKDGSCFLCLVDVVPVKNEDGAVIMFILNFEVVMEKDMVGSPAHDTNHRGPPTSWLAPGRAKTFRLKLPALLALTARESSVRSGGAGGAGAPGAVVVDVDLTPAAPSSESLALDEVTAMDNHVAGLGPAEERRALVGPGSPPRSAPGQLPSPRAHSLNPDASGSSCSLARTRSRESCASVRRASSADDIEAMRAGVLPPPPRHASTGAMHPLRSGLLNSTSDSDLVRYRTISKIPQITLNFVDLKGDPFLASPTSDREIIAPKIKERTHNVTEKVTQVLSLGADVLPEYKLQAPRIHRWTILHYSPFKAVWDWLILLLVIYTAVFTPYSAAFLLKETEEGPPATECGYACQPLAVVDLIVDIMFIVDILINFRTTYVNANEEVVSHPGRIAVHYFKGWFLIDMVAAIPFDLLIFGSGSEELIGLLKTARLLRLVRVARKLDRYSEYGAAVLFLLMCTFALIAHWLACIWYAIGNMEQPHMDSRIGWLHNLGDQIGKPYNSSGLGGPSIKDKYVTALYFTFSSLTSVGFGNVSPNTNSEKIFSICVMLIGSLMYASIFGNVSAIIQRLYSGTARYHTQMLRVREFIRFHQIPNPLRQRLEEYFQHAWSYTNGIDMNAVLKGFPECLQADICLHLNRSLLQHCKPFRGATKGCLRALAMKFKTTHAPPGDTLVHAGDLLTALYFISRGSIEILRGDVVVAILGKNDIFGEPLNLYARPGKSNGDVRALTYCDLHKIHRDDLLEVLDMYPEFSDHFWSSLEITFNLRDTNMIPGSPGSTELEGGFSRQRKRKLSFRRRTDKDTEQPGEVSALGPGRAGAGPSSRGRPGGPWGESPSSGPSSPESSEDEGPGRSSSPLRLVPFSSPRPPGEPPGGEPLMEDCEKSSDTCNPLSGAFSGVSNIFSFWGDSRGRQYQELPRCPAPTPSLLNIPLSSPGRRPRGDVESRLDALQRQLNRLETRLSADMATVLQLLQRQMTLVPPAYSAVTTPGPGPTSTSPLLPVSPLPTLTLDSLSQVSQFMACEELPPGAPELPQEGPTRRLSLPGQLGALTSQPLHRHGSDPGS

Candida albicans [14] = assay: Antifungal activity against Candida albicans SC5314 infected in BALB/c mouse assessed as reduction in reduction in fungal load in kidney at 10 mg/kg/day, ip for 5 days relative to vehicle-treated control; assay type: functional, organism-based
Summary of the method: (§4)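 BALB/c mice given cyclophosphamide 100 mg/kg at 4 days and 24 h before infection and at 3 days after. Infected IV with 2×10^3 SC5314 cells in saline. Dosed IP daily for 5 days from 16 h post-infection, in DMSO/0.5% methylcellulose (5/95). Organs taken on day 7, homogenized and plated on BHI agar (18 h, 37 °C). CFU/g compared with vehicle.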

Candida albicans [15] = assay: Antifungal activity against Candida albicans SC5314 infected in BALB/c mouse assessed as reduction in reduction in fungal load in spleen at 10 mg/kg/day, ip for 5 days relative to vehicle-treated control; assay type: functional, organism-based; summary of the method: as §4
Candida albicans [16] = assay: Antifungal activity against Candida albicans SC5314 infected in BALB/c mouse assessed as reduction in reduction in fungal load in liver at 10 mg/kg/day, ip for 5 days relative to vehicle-treated control; assay type: functional, organism-based; summary of the method: as §4
Saccharomyces cerevisiae [17] = assay: Antifungal activity against Saccharomyces cerevisiae BY4741 at 12.5 to 50 ug/ml after 24 hrs by Omnilog plate reader analysis; assay type: functional, organism-based
Summary of the method: (§5)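 S. cerevisiae BY4741 from overnight YPD culture, 1/500 final dilution, in Biolog PM22–PM25 chemical sensitivity plates (96 conditions). Compound tested at 12.5 and 50 µg/mL. Plates incubated 24 h at 37 °C in the Omnilog reader.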

Saccharomyces cerevisiae [18] = assay: Antifungal activity against Saccharomyces cerevisiae BY4741 at 12.5 to 50 ug/ml after 24 hrs by Omnilog plate reader analysis in presence of sodium cyanide; assay type: functional, organism-based; summary of the method: as §5
Saccharomyces cerevisiae [19] = assay: Antifungal activity against Saccharomyces cerevisiae BY4741 at 12.5 to 50 ug/ml after 24 hrs by Omnilog plate reader analysis in presence of sodium thiosulfate; assay type: functional, organism-based; summary of the method: as §5
Saccharomyces cerevisiae [20] = assay: Antifungal activity against Saccharomyces cerevisiae BY4741 at 12.5 to 50 ug/ml after 24 hrs by Omnilog plate reader analysis in presence of chlortetracycline hydrochloride; assay type: functional, organism-based; summary of the method: as §5
Saccharomyces cerevisiae [21] = assay: Antifungal activity against Saccharomyces cerevisiae BY4741 at 12.5 to 50 ug/ml after 24 hrs by Omnilog plate reader analysis in presence of potassium chromate; assay type: functional, organism-based; summary of the method: as §5
Saccharomyces cerevisiae [22] = assay: Antifungal activity against Saccharomyces cerevisiae BY4741 at 12.5 to 50 ug/ml after 24 hrs by Omnilog plate reader analysis in presence of monothioglycerol; assay type: functional, organism-based; summary of the method: as §5

CCN1C[C@H](C)OC(=O)C1CC(=O)Nc1ccc(C(C)C)cc1 (stereo partly drawn)
MFC99 (Candida albicans [1]): 12.5 µg/mL (≈ 39.3 µM)
half-life [2]: 57 min

CCN1CC(C)(C)OC(=O)C1CC(=O)NCc1ccc(Cl)cc1 (stereo not drawn)
MFC99 (Candida albicans [1]): 12.5 µg/mL (≈ 36.9 µM)
MFC99 (Nakaseomyces glabratus): 12.5 µg/mL (≈ 36.9 µM)
MIC (Aspergillus fumigatus): 6.2 µg/mL (≈ 18.3 µM)
MIC (Aspergillus flavus): 25 µg/mL (≈ 73.8 µM)
IC50 [3]: 2.7 µg/mL (≈ 7.97 µM)
IC50 (Trichophyton rubrum): 2 µg/mL (≈ 5.9 µM)
IC50 (Microsporum canis): 2 µg/mL (≈ 5.9 µM)
IC50 (Sporothrix schenckii): 2.2 µg/mL (≈ 6.49 µM)
CC50 at 72 h [4]: > 20 µg/mL

Clc1ccc(COC(Cn2ccnc2)c2ccc(Cl)cc2Cl)c(Cl)c1 (stereo not drawn) [MICONAZOLE]
IC50 (Microsporum canis): 0.02 µg/mL (≈ 0.0481 µM)
IC50 (Sporothrix schenckii): 0.12 µg/mL (≈ 0.288 µM)

CCN1CC(C)(C)OC(=O)C1CC(=O)NCc1cccc(-c2ccccc2)c1 (stereo not drawn)
MFC99 (Candida albicans [1]): 12.5 µg/mL (≈ 32.9 µM)
MFC99 (Nakaseomyces glabratus): 12.5 µg/mL (≈ 32.9 µM)
MIC (Aspergillus fumigatus): ≤ 3.1 µg/mL
half-life [2]: > 240 min
MIC (Aspergillus flavus): 25 µg/mL (≈ 65.7 µM)
IC50 [3]: 3 µg/mL (≈ 7.88 µM)
IC50 (Trichophyton rubrum): 0.7 µg/mL (≈ 1.84 µM)
IC50 (Microsporum canis): 2.4 µg/mL (≈ 6.31 µM)
IC50 (Sporothrix schenckii): 2.7 µg/mL (≈ 7.1 µM)
CC50 at 72 h [4]: > 20 µg/mL
MFC (Candida albicans [5]): 12.5 µg/mL (≈ 32.9 µM)
solubility kinetic [6]: 50 µM (≈ 19 µg/mL)
Papp A→B [7]: 22 ×10⁻⁶ cm/s
Papp B→A [8]: 13 ×10⁻⁶ cm/s
fraction unbound [9]: 0.003
half-life [10]: > 240 min
half-life [11]: 223 min
half-life [12]: 6 min
half-life [13]: 1 min
inhibition at 10 µM (hERG (KCNH2)): 25.5%
Activity (Candida albicans [14]): Active
Activity (Candida albicans [15]): Active
Activity (Candida albicans [16]): Active
Activity (Saccharomyces cerevisiae [17]): Active
Activity (Saccharomyces cerevisiae [18]): inactive
Activity (Saccharomyces cerevisiae [19]): inactive
Activity (Saccharomyces cerevisiae [20]): inactive
Activity (Saccharomyces cerevisiae [21]): inactive
Activity (Saccharomyces cerevisiae [22]): inactive

CCN1C[C@H](c2ccccc2)OC(=O)C1CC(=O)Nc1ccc(C(C)C)cc1 (stereo partly drawn)
MFC99 (Candida albicans [1]): 12.5 µg/mL (≈ 32.9 µM)
half-life [2]: 49 min

OC(Cn1cncn1)(Cn1cncn1)c1ccc(F)cc1F [FLUCONAZOLE]
MFC99 (Candida albicans [1]): >100 µg/mL
Activity (Candida albicans [14]): Active

CCN1C[C@@H](C)OC(=O)C1CC(=O)Nc1ccc(C(C)C)cc1 (stereo partly drawn)
MFC99 (Candida albicans [1]): 12.5 µg/mL (≈ 39.3 µM)
half-life [2]: 55 min
